Our source for the folding enthalpy and Tm values is the array DNA melting data of Ke et al. (doi:10.1101/2024.01.08.574731).

Data set [1] can be described thus: folding enthalpy; higher = less favourable; fluorescence melt of hairpins on a sequencing array, two-state fit. The following applies: sodium 0.088 M. The method in brief: (§1)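 To match UV melts, fitted temperatures were raised by 9.35 °C. These fits were bootstrapped two-state models that gave melting temperature and folding enthalpy, combined by inverse variance over four replicates. The input was normalised Cy3 fluorescence of library hairpins with annealed Cy3 and quencher oligos on a sequenced MiSeq flow cell, imaged in 50 mM Na-HEPES pH 8.0, 25 mM NaCl in 2.5 °C steps up to 60 °C.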

Data set [2] in a line: melting temperature; fluorescence melt of hairpins on a sequencing array, two-state fit, raised by 9.35 °C to match UV melts. The following applies: sodium 0.088 M. The method in brief:
as §1

For the sequence GGACGTCGAAAGACATCC (((.(((....))).))), the folding enthalpy in data set [1] was -26.5 kcal/mol. The Tm in data set [2] came out at 47.3 °C.
For GGACGTCGAAAGACCTCC (((.(((....))).))), the folding enthalpy in data set [1] was -22.3 kcal/mol. Besides, in data set [2], the Tm came to 41.2 °C.
GGACTACCGAAAGGTTCC (((..(((....)))))): the folding enthalpy in data set [1] is -11.2 kcal/mol. In addition, the Tm in data set [2] came out at 32.8 °C.
The matching figures for GGACTCGAAAGAGACTCC ((((((....)))..))): -11.6 kcal/mol and 36 °C.
For GGACTCGAAAGAGATTCC ((((((....)))..))), the folding enthalpy in data set [1] is -11.3 kcal/mol. For the same sequence, in data set [2], the Tm is 25.6 °C.
For GGACTCGAAAGAGCGTCC ((((((....)))..))) the same measures were -16 kcal/mol and 32 °C.
For the sequence GGACTCGCGAAAGCGTCC (((..(((....)))))), in data set [1], the folding enthalpy was -13.1 kcal/mol. Moreover, in data set [2], the Tm was determined as 39.1 °C.
For GGACTCGGAAACGAGTTC (.(((((....))))).) the same measures were -38.3 kcal/mol and 53.6 °C.
The matching figures for GGACTCGGAAACGGGTTC (.((.((....)).)).): -25.7 kcal/mol and 40.2 °C.
Turning to GGACTGCCGAAAGGCTCC (((..(((....)))))), in data set [1], the folding enthalpy was -10.2 kcal/mol. In addition, the Tm in data set [2] is 34.7 °C.
The matching figures for GGACTGCGAAAGCATCC (((.(((....)))))): -13.5 kcal/mol and 41.8 °C.
For GGACTGCGAAAGCATTCC (((.(((....))).))) the same measures were -29.8 kcal/mol and 48.5 °C.
The matching figures for GGACTGGGAAACCAATCC (((.(((....))).))): -28 kcal/mol and 36 °C.
For GGACTGGGAAACCAGCCC ((.((((....)))).)), the folding enthalpy in data set [1] was -20.5 kcal/mol. Also, the Tm in data set [2] was found to be 50.4 °C.
For GGACTGTCGAAAGACTCC (((..(((....)))))) the same measures were -5.54 kcal/mol and 21.5 °C.
For GGACTTCGAAAGAAATCC (((.(((....))).))) the same measures were -26.6 kcal/mol and 37.3 °C.
The matching figures for GGACTTGGAAACAAATCC (((.(((....))).))): -12.4 kcal/mol and 35.3 °C.
As to GGACTTGGAAACGAGTTC (.(((.(....).))).), in data set [1], the folding enthalpy is -21.5 kcal/mol. For the same sequence, the Tm in data set [2] is 32.9 °C.
For GGAGAACCGAAAGGTTCC (((..(((....)))))) the same measures were -9.16 kcal/mol and 43.1 °C.
Regarding GGAGAACGAAAGTTGTCC (((.(((....))).))), in data set [1], the folding enthalpy is -34.6 kcal/mol. In addition, the Tm in data set [2] came to 51.5 °C.
The matching figures for GGAGAAGAAATTCTCC ((((((....)))))): -27.7 kcal/mol and 47.7 °C.
For GGAGAAGGAAACTTCCCC ((.((((....)))).)) the same measures were -16.8 kcal/mol and 35.2 °C.
On to GGAGAATCGAAAGATTCC (((..(((....)))))), for which the folding enthalpy in data set [1] was -15.8 kcal/mol. The Tm in data set [2] is 38.1 °C.
The matching figures for GGAGACCGAAAGGTTCC (((.(((....)))))): -22.5 kcal/mol and 48 °C.
For GGAGACGAAAGTCATCC ((((((....))).))) the same measures were -17.3 kcal/mol and 45.5 °C.
For GGAGACGAAAGTCGCTCC ((((((....)))..))) the same measures were -13 kcal/mol and 42.4 °C.
For the sequence GGAGACGAAAGTCGGTCC ((((((....)))..))), in data set [1], the folding enthalpy is -12.3 kcal/mol. In data set [2], the Tm was determined as 39.8 °C.
The matching figures for GGAGAGAAATCTCC (((((....))))): -18.4 kcal/mol and 45.1 °C.
As for GGAGATGGAAACATCTCC (((((((....))))))), the folding enthalpy in data set [1] was -38 kcal/mol. In addition, the Tm in data set [2] was found to be 65 °C.
For GGAGCAGGAAACCACTCC ((((..(....)..)))) the same measures were -11.5 kcal/mol and 27.1 °C.
The matching figures for GGAGCAGGAAACTACTCC ((((.((....)).)))): -27.4 kcal/mol and 41.1 °C.
For GGAGCAGGAAACTGCCCC ((.((((....)))).)) the same measures were -17.4 kcal/mol and 49.7 °C.
Regarding GGAGCCGAAAGGCATCC ((((((....))).))), the folding enthalpy in data set [1] is -14.2 kcal/mol. In addition, the Tm in data set [2] is 53.8 °C.
The matching figures for GGAGCCGAAAGGCATTCC ((((((....)))..))): -10.3 kcal/mol and 33.1 °C.
Regarding GGAGCCGAAAGGCGTCC ((((((....))).))), the folding enthalpy in data set [1] is -9.6 kcal/mol. Further, the Tm in data set [2] is 53.4 °C.
The matching figures for GGAGCCGAAAGGCTATCC ((((((....)))..))): -8.64 kcal/mol and 38.2 °C.
GGAGCCGAAAGGCTCTCC ((((((....)))..))): the folding enthalpy in data set [1] was -7.29 kcal/mol. The Tm in data set [2] turned out to be 56.5 °C.
